How the values were obtained:
SK-BR-3 [1] = assay: Cytotoxicity against human SKBR3 cells assessed as cell viability at 6.25 uM after 72 hrs by MTS assay; type: functional; conditions: SK-BR-3, 72 h, read-out: Activity
Summary of the method: (§1)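 SKBR3 breast cancer cells were exposed to compound for 72 h. Viability was measured by MTS and reported as % viability at each of five concentrations: 6.25, 12.5, 25, 50 and 100. A viability-versus-concentration plot was also made.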

SK-BR-3 [2] = assay: Cytotoxicity against human SKBR3 cells assessed as cell viability at 50 uM after 72 hrs by MTS assay; type: functional; conditions: SK-BR-3, 72 h, read-out: Activity; summary of the method: as §1
SK-BR-3 [3] = assay: Cytotoxicity against human SKBR3 cells assessed as cell viability at 100 uM after 72 hrs by MTS assay; type: functional; conditions: SK-BR-3, 72 h, read-out: Activity; summary of the method: as §1
SK-BR-3 [4] = assay: Cytotoxicity against human SKBR3 cells assessed as cell viability at 25 uM after 72 hrs by MTS assay; type: functional; conditions: SK-BR-3, 72 h, read-out: Activity; summary of the method: as §1
SK-BR-3 [5] = assay: Cytotoxicity against human SKBR3 cells assessed as cell viability at 12.5 uM after 72 hrs by MTS assay; type: functional; conditions: SK-BR-3, 72 h, read-out: Activity; summary of the method: as §1
SK-BR-3 [6] = assay: Cytotoxicity against human SKBR3 cells after 72 hrs by MTS assay; type: functional, cell-based; conditions: SK-BR-3, 72 h; summary of the method: as §1

| SMILES | viability at 6.25 µM (SK-BR-3 [1]) | viability at 50 µM (SK-BR-3 [2]) | viability at 100 µM (SK-BR-3 [3]) | viability at 25 µM (SK-BR-3 [4]) | viability at 12.5 µM (SK-BR-3 [5]) | IC50 (SK-BR-3 [6]) |
| --- | --- | --- | --- | --- | --- | --- |
| CN1[C@H](COCc2ccccc2)COCS1(=O)=O | 85% | 83% | 82% | 88% | 81% |  |
| O=S1(=O)COC[C@H](COCc2ccc(-c3ccc(CBr)cc3)cc2)N1 | 99% | 18% | 20% | 26% | 81% | 10 µM |
| CCCCCCCC/C=C\CCCCCCCCOC[C@@H]1COCS(=O)(=O)N1Cc1ccccc1 | 100% | 100% | 100% | 99% | 100% |  |
| CCCCCCCC/C=C\CCCCCCCCOC[C@@H]1COCS(=O)(=O)N1C | 72% | 65% | 65% | 65% | 71% |  |
| CCCCCCCC/C=C\CCCCCCCCOC[C@H]1COCS(=O)(=O)N1Cc1ccccc1 | 71% | 82% | 96% | 81% | 81% |  |
| O=S1(=O)COC[C@@H](COCc2ccccc2)N1Cc1ccccc1 | 89% | 83% | 82% | 88% | 82% |  |
| O=S1(=O)COC[C@@H](COCc2ccccc2)N1 | 100% | 80% | 16% | 100% | 100% |  |
| O=S1(=O)COC[C@@H](COCc2ccc(F)cc2)N1Cc1ccccc1 | 93% | 99% | 96% | 88% | 86% |  |
| O=S1(=O)COC[C@@H](COCc2ccc(-c3ccc(CBr)cc3)cc2)N1 | 66% | 10% | 10% | 10% | 34% | 10 µM |
| O=S1(=O)COC[C@@H](COCc2ccc(-c3ccccc3)cc2)N1 | 75% | 44% | 46% | 75% | 75% |  |
| O=C(OC[C@@H]1COCS(=O)(=O)N1Cc1ccccc1)c1ccccc1 | 81% | 89% | 100% | 88% | 98% |  |
| CN1[C@H](COCc2ccc3ccccc3c2)COCS1(=O)=O | 81% | 74% | 74% | 73% | 82% |  |
| CN1[C@H](COCc2ccc(-c3ccccc3)cc2)COCS1(=O)=O | 89% | 61% | 52% | 60% | 66% |  |
| COc1cccc(COC[C@@H]2COCS(=O)(=O)N2Cc2ccccc2)c1 | 100% | 96% | 89% | 100% | 100% |  |
| O=S1(=O)COC[C@H](COCc2ccccc2)N1 | 100% | 51% | 22% | 78% | 94% |  |
| O=S1(=O)COC[C@H](COCc2ccccc2)N1Cc1ccccc1 | 81% | 87% | 96% | 82% | 80% |  |
